Results taken from ChEMBL document CHEMBL4765409, “Synthesis and biological evaluation of geniposide derivatives as potent and selective PTPlB inhibitors” (Eur J Med Chem, 2020).

Key:
[1] = biological target: T1, Tyrosine-protein phosphatase non-receptor type 1 (Homo sapiens, UniProt P18031); assay: Inhibition of recombinant human PTP1B using pNPP as substrate measured after 30 mins
T1 sequence (P18031 whole entry): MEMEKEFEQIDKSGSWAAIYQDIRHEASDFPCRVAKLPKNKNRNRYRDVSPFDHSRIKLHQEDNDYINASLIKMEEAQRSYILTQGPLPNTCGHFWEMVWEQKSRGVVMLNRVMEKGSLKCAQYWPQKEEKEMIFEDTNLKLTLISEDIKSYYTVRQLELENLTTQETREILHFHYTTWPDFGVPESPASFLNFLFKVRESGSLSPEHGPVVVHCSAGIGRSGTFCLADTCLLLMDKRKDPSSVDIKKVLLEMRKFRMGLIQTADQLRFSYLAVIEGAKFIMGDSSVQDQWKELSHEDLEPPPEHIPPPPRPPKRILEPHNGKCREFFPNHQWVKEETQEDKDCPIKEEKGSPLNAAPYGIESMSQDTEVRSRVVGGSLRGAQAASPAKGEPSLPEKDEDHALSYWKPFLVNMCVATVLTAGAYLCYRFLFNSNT
Procedure, shortened: (§1)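 75 nM recombinant enzyme (PTP1B, TCPTP or SHP2) with 2.5 mM pNPP in 10 mM Tris, 25 mM NaCl, 1 mM EDTA, pH 7.1; compounds added from DMSO. Reaction run 30 min at room temperature, stopped with 2.0 N NaOH, pNP read at 405 nm. Sodium vanadate as positive control. IC50 from enzyme progress curves; means of triplicates, repeated twice.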

CHO = assay: Cytotoxicity against CHO cells assessed as reduction in cell viability measured after 24 hrs by MTT assay; format: cell-based; settings: Cricetulus griseus
Procedure, shortened: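 CHO cells in DMEM with 10% FBS and 1% penicillin-streptomycin, 5% CO2, 37 °C; 5×10^3 cells/well seeded, treated after 24 h with varying compound concentrations for 24 h. MTT then added for 4 h at 37 °C in the dark, medium removed, formazan dissolved in DMSO, OD read at 490 nm.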

CHO (Cricetulus griseus) = assay: Cytotoxicity against Chinese hamster CHO cells assessed as reduction in cell viability measured after 24 hrs by MTT assay
[2] = biological target: T2, Tyrosine-protein phosphatase non-receptor type 2 (Homo sapiens, UniProt P17706); assay: Inhibition of recombinant human TCPTP using pNPP as substrate measured after 30 mins; procedure, shortened: as §1
T2 sequence (P17706 whole entry): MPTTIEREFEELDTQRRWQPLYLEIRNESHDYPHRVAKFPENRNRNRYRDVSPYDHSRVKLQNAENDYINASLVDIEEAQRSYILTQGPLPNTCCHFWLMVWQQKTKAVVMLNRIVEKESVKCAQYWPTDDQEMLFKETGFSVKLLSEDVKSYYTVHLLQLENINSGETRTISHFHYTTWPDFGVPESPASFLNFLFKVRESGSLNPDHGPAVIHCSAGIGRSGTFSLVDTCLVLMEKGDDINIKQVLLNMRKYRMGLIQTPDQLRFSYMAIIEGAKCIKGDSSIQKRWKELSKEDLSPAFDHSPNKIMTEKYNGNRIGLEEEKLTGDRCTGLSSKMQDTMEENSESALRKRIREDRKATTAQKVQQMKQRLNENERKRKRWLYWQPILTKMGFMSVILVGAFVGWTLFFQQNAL

[3] = biological target: T3, Tyrosine-protein phosphatase non-receptor type 1 (Homo sapiens) (UniProt P18031); assay: Inhibition of PTP1B in human HepG2 cells assessed as improvement in insulin-induced 2-NBDG uptake at 5 uM incubated for 24 hrs prior to compound washout followed by insulin stimulation for 20 mins and subsequent 2-NBDG addition measured after 60 mins by FACS analysis relative to control; format: cell-based
T3 sequence (whole entry): T1 sequence (P18031 whole entry)
Procedure, shortened: (§2)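 HepG2 cells in DMEM with 10% FBS and 1% penicillin-streptomycin, 5% CO2, 37 °C; 5×10^4 cells/well in 24-well plates. Compound exposure 24 h, then two PBS washes. Stimulated with 100 nM insulin for 20 min, then 50 μM 2-NBDG for 60 min. Uptake read by flow cytometry, FL1 channel; pioglitazone as positive control.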

[4] = biological target: T3, Tyrosine-protein phosphatase non-receptor type 1 (Homo sapiens); assay: Inhibition of PTP1B in human HepG2 cells assessed as improvement in insulin-induced 2-NBDG uptake at 10 uM incubated for 24 hrs prior to compound washout followed by insulin stimulation for 20 mins and subsequent 2-NBDG addition measured after 60 mins by FACS analysis relative to control; format: cell-based; procedure, shortened: as §2
[5] = biological target: T3, Tyrosine-protein phosphatase non-receptor type 1 (Homo sapiens); assay: Inhibition of PTP1B in human HepG2 cells assessed as improvement in insulin-induced 2-NBDG uptake at 20 uM incubated for 24 hrs prior to compound washout followed by insulin stimulation for 20 mins and subsequent 2-NBDG addition measured after 60 mins by FACS analysis relative to control; format: cell-based; procedure, shortened: as §2
[6] = biological target: T4, Tyrosine-protein phosphatase non-receptor type 11 (Homo sapiens, UniProt Q06124); assay: Inhibition of recombinant SHP2 (unknown origin) using pNPP as substrate measured after 30 mins; procedure, shortened: as §1
T4 sequence (Q06124 whole entry): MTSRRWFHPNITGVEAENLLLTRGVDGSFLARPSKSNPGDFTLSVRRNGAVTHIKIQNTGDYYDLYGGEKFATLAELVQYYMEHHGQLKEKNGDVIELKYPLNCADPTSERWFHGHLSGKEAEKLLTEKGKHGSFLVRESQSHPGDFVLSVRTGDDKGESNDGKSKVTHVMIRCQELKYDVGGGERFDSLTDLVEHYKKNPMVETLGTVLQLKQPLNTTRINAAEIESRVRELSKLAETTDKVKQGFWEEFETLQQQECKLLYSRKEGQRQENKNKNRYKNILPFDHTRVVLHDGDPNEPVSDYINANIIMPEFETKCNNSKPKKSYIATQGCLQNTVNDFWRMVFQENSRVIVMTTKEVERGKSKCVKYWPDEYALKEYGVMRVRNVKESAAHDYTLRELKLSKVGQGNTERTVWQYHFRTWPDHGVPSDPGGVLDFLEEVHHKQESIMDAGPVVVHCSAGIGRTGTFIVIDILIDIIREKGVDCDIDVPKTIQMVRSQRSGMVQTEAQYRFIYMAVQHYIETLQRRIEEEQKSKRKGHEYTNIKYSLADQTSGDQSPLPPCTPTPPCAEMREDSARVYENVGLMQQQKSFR

[7] = biological target: T1, Tyrosine-protein phosphatase non-receptor type 1; assay: Inhibition of recombinant human PTP1B (1 to 322 residues) expressed in Escherichia coli using IR5 (1142 to 1153, pY1146) as substrate by malachite green dye based colorimetric assay

Work on `COc1ccccc1NC(=O)C1=CO[C@@H](O[C@@H]2O[C@H](CO)[C@@H](O)[C@H](O)[C@H]2O)[C@@H]2C(CO)=CC[C@H]12` yielded an IC50 [1] of 50.8 µM.
In the case of `COC(=O)C1=CO[C@@H](OCc2ccccc2)[C@@H]2C(CO)=CC[C@H]12`, the IC50 [1] is reported as 40.3 µM.
In the case of `CCO[C@@H]1OC=C(C(=O)OC)[C@H]2CC=C(CO)[C@@H]12`, the IC50 [1] is reported as 64.7 µM.
Compound `CCOS(=O)(=O)/C=C/c1ccc(OCC2=CC[C@@H]3C(C(=O)Nc4ccc(Oc5ccccc5)cc4)=CO[C@@H](OCc4ccccc4)[C@H]23)cc1` has an IC50 (CHO) of 62 µM, an IC50 (CHO (Cricetulus griseus)) greater than 200 µM and an IC50 [1] of 0.99 µM.
Work on `O=C(Nc1ccc(-c2ccccc2)cc1)C1=CO[C@@H](O[C@@H]2O[C@H](CO)[C@@H](O)[C@H](O)[C@H]2O)[C@@H]2C(CO)=CC[C@H]12` yielded an IC50 [1] of 21.7 µM.
`CCOS(=O)(=O)/C=C/c1ccc(OCC2=CC[C@@H]3C(C(=O)Nc4ccc(Oc5ccc(Br)cc5Cl)cc4)=CO[C@@H](OC)[C@H]23)cc1` was tested, and the IC50 (CHO) was greater than 200 µM, the IC50 (CHO (Cricetulus griseus)) was greater than 200 µM and the IC50 [1] was 1.05 µM.
In the case of `COC(=O)C1=CO[C@@H](O[C@@H]2O[C@H](COCc3ccccc3)[C@@H](OCc3ccccc3)[C@H](OCc3ccccc3)[C@H]2OCc2ccccc2)[C@@H]2C(COCc3ccccc3)=CC[C@H]12`, the IC50 (CHO) is reported as 42 µM, the IC50 (CHO (Cricetulus griseus)) is reported as greater than 200 µM and the IC50 [1] is reported as 0.68 µM.
`CCOS(=O)(=O)/C=C/c1ccc(OCC2=CC[C@@H]3C(C(=O)Nc4ccc(Oc5ccc(-c6ccccc6)cc5)cc4)=CO[C@@H](OC)[C@H]23)cc1` showed an IC50 (CHO) greater than 200 µM, an IC50 [2] of 0.95 µM and an inhibition [3] of 38.6%. The inhibition [4] was 68%, the inhibition [5] was 69.6% and the IC50 [6] was 1.24 µM. For the same compound, the IC50 (CHO (Cricetulus griseus)) was greater than 200 µM and the IC50 [1] was 0.43 µM.
Work on `COC(=O)C1=CO[C@@H](O[C@@H]2O[C@H](CO)[C@@H](O)[C@H](O)[C@H]2O)[C@@H]2C(CO)=CC[C@H]12` [GENIPOSIDE] yielded an IC50 [2] greater than 500 µM, an IC50 [6] greater than 500 µM and an IC50 [1] greater than 500 µM.
With `COC(=O)C1=CO[C@@H](OC)[C@@H]2C(CO)=CC[C@H]12` the IC50 [1] was 236 µM.
For `CCc1ccccc1NC(=O)C1=CO[C@@H](O[C@@H]2O[C@H](CO)[C@@H](O)[C@H](O)[C@H]2O)[C@@H]2C(CO)=CC[C@H]12`, the IC50 [2] was greater than 100 µM, the IC50 [6] was greater than 100 µM and the IC50 [1] was 18.3 µM.
`O=C(Nc1ccc(Oc2ccccc2)cc1)C1=CO[C@@H](O[C@@H]2O[C@H](CO)[C@@H](O)[C@H](O)[C@H]2O)[C@@H]2C(CO)=CC[C@H]12` gave an IC50 [1] of 25.2 µM.
`O=C1C[C@@H](O[C@@H]2O[C@H](CO)[C@@H](O)[C@H](O)[C@H]2O)CO1` was tested, and the IC50 [7] was 5.14 µM, the IC50 [2] was greater than 50 µM and the IC50 [6] was greater than 50 µM. For the same compound, the IC50 [1] was 5.8 µM.
In the case of `O=C(O)C1=CO[C@@H](O[C@@H]2O[C@H](COCc3ccccc3)[C@@H](OCc3ccccc3)[C@H](OCc3ccccc3)[C@H]2OCc2ccccc2)[C@@H]2C(COCc3ccccc3)=CC[C@H]12`, the IC50 (CHO) is reported as greater than 200 µM, the IC50 [2] is reported as 1.32 µM and the IC50 [6] is reported as 3.32 µM. The IC50 (CHO (Cricetulus griseus)) was greater than 200 µM and the IC50 [1] was 0.38 µM.
With `CCOS(=O)(=O)/C=C/c1ccc(OCC2=CC[C@@H]3C(C(=O)Nc4ccc(Oc5ccc(Br)cc5Cl)cc4)=CO[C@@H](OCc4ccccc4)[C@H]23)cc1` the IC50 (CHO) was greater than 200 µM, the IC50 [2] was 1.29 µM and the inhibition [3] was 43.8%. The inhibition [4] was 68.3%, the inhibition [5] was 64.4% and the IC50 [6] was 3.97 µM. The IC50 (CHO (Cricetulus griseus)) was greater than 200 µM and the IC50 [1] was 0.41 µM.
`CCOS(=O)(=O)/C=C/c1ccc(OCC2=CC[C@@H]3C(C(=O)Nc4ccc(Oc5ccc6ccccc6c5)cc4)=CO[C@@H](OC)[C@H]23)cc1` showed an IC50 (CHO) greater than 200 µM, an IC50 (CHO (Cricetulus griseus)) greater than 200 µM and an IC50 [1] of 0.75 µM.
`O=C(Nc1ccccc1)C1=CO[C@@H](O[C@@H]2O[C@H](CO)[C@@H](O)[C@H](O)[C@H]2O)[C@@H]2C(CO)=CC[C@H]12` was tested, and the IC50 [1] was greater than 100 µM.
In the case of `CC(C)(C)c1ccc(Oc2ccc(NC(=O)C3=CO[C@@H](O[C@@H]4O[C@H](CO)[C@@H](O)[C@H](O)[C@H]4O)[C@@H]4C(CO)=CC[C@H]34)cc2)cc1`, the IC50 [2] is reported as greater than 100 µM, the IC50 [6] is reported as greater than 100 µM and the IC50 [1] is reported as 17.7 µM.
In the case of `CCOS(=O)(=O)/C=C/c1ccc(OCC2=CC[C@@H]3C(C(=O)OC)=CO[C@@H](OCc4ccccc4)[C@H]23)cc1`, the IC50 [1] is reported as 13.2 µM.
Compound `CCc1ccc(CCOc2ccc(CC3SC(=O)NC3=O)cc2)nc1` (stereo not drawn) has an inhibition [3] of 33.8%, an inhibition [4] of 46% and an inhibition [5] of 63.5%.
For `O=C(Nc1ccccc1F)C1=CO[C@@H](O[C@@H]2O[C@H](CO)[C@@H](O)[C@H](O)[C@H]2O)[C@@H]2C(CO)=CC[C@H]12`, the IC50 [1] was 20.8 µM.
`COC(=O)C1=CO[C@@H](O)[C@@H]2C(CO)=CC[C@H]12` [GENIPIN] gave an IC50 [2] greater than 500 µM, an IC50 [6] greater than 500 µM and an IC50 [1] greater than 500 µM.
`O=C(Nc1ccc(Oc2ccccc2)cc1)C1=CO[C@@H](O[C@@H]2O[C@H](COCc3ccccc3)[C@@H](OCc3ccccc3)[C@H](OCc3ccccc3)[C@H]2OCc2ccccc2)[C@@H]2C(COCc3ccccc3)=CC[C@H]12` showed an IC50 (CHO) greater than 200 µM, an IC50 (CHO (Cricetulus griseus)) greater than 200 µM and an IC50 [1] of 0.4 µM.
In the case of `CCOS(=O)(=O)/C=C/c1ccc(CNC(=O)C2=CO[C@@H](O[C@@H]3O[C@H](COCc4ccccc4)[C@@H](OCc4ccccc4)[C@H](OCc4ccccc4)[C@H]3OCc3ccccc3)[C@@H]3C(COCc4ccccc4)=CC[C@H]23)cc1`, the IC50 (CHO) is reported as greater than 200 µM, the inhibition [3] is reported as 43.4% and the inhibition [4] is reported as 36.5%. The inhibition [5] was 49.8%, the IC50 (CHO (Cricetulus griseus)) was greater than 200 µM and the IC50 [1] was 0.35 µM.
`CCOS(=O)(=O)/C=C/c1ccc(OCC2=CC[C@@H]3C(C(=O)Nc4ccc(Oc5ccccc5)cc4)=CO[C@@H](OC)[C@H]23)cc1` showed an IC50 (CHO) greater than 200 µM, an IC50 (CHO (Cricetulus griseus)) greater than 200 µM and an IC50 [1] of 2.67 µM.
